{
  "source": "ChEMBL document CHEMBL3853360",
  "about": "“Combined Interactions with I1-, I2-Imidazoline Binding Sites and α2-Adrenoceptors To Manage Opioid Addiction” (ACS Med Chem Lett, 2016)",
  "key": {"[1]": {"target": "T1, Adrenergic receptor alpha-2 (Rattus norvegicus, UniProt P22086+P19328+P22909)", "T1 sequence (P22086 whole entry)": "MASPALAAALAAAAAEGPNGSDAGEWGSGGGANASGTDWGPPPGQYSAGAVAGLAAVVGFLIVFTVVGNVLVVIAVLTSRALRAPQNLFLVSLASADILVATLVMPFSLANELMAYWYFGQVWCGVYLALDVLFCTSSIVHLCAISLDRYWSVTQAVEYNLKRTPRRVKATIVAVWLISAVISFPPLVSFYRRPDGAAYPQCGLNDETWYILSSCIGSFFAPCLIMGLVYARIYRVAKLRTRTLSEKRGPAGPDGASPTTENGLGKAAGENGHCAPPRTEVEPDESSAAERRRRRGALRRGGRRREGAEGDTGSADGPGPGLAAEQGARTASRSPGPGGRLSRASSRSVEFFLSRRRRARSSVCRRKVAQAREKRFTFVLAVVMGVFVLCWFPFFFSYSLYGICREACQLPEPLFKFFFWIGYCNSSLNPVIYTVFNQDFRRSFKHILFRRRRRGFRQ", "T1 sequence (P19328 whole entry)": "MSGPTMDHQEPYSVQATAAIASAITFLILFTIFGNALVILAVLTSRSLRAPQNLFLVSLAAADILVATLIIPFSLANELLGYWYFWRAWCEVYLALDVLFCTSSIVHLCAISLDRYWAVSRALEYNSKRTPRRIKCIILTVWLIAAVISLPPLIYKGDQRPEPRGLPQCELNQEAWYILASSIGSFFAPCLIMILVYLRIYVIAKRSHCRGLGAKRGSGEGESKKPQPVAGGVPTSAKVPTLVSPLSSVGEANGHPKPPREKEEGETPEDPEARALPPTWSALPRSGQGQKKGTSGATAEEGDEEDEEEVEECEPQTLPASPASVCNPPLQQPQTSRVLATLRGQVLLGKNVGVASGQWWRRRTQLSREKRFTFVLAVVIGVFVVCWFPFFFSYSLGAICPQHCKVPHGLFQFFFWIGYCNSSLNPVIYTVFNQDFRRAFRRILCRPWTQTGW", "T1 sequence (P22909 whole entry)": "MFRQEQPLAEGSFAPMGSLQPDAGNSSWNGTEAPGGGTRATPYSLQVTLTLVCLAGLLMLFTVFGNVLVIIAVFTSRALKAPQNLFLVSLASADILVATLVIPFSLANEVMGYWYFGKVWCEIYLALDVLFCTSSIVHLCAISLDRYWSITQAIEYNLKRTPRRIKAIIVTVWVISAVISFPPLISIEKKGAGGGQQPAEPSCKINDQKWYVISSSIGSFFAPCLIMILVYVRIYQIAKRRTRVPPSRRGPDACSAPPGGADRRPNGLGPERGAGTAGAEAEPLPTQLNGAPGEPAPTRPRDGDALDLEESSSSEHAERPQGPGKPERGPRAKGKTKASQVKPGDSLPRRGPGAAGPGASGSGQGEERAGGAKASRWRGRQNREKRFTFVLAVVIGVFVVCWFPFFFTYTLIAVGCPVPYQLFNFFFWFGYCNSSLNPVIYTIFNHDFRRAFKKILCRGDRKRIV", "assay": "Displacement of [3H]-clonidine from alpha2-AR in rat brain cortical membranes after 45 mins by liquid scintillation counting", "format": "cell membranes"}, "[2]": {"assay": "Displacement of [3H]idazoxan from I2 receptor imidazoline binding site in rabbit kidney membranes after 45 mins by […]", "format": "cell membranes, Oryctolagus cuniculus, Membrane"}, "[3]": {"assay": "Displacement of [3H]-2-BFI from I2 receptor imidazoline binding site in Sprague-Dawley rat brain membranes after 30 mins by liquid scintillation counting", "format": "cell membranes, Membrane", "method_in_brief": "(§1)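 Radioligand competition binding with pKi determined by displacement. I1 sites: [125I]-p-iodoclonidine on rat kidney membranes. I2 sites: [3H]-2-BFI on rat brain membranes. α2-ARs: [3H]-RX821002 on rat brain membranes.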"}, "Mus musculus [4]": {"test_system": "Mus musculus", "assay": "Reduction in morphine dependence acquisition in CD1 mouse assessed as inhibition of naloxone-precipitated teeth chattering frequency at 10 mg/kg, ip administered 15 mins prior to each morphine challenge relative to control", "format": "functional", "method_in_brief": "(§2)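 Mice received i.p. test compound (5 or 10 mg/kg) 15 min before each of repeated morphine injections, with vehicle and morphine-only controls. Withdrawal was then precipitated with naloxone. Jumping frequency and somatic signs (rearing, forepaw tremor, teeth chattering; summed frequency) were scored and compared with the morphine group. Data are mean ± SEM of 6–10 animals.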"}, "[5]": {"assay": "Reduction in morphine dependence expression in CD1 mouse assessed as inhibition of naloxone-precipitated jumping at 10 mg/kg, ip administered acutely 15 mins prior to naloxone challenge relative to control", "format": "functional, organism-based"}, "Mus musculus [6]": {"test_system": "Mus musculus", "assay": "Reduction in morphine dependence acquisition in CD1 mouse assessed as inhibition of naloxone-precipitated rearing frequency at 10 mg/kg, ip administered 15 mins prior to each morphine challenge relative to control", "format": "functional", "method_in_brief": "as §2"}, "Mus musculus [7]": {"test_system": "Mus musculus", "assay": "Reduction in morphine dependence acquisition in CD1 mouse assessed as inhibition of naloxone-precipitated rearing frequency at 5 mg/kg, ip administered 15 mins prior to each morphine challenge relative to control", "format": "functional", "method_in_brief": "as §2"}, "[8]": {"assay": "Reduction in morphine dependence expression in CD1 mouse assessed as inhibition of naloxone-precipitated rearing frequency at 5 mg/kg, ip administered acutely 15 mins prior to naloxone challenge relative to control", "format": "functional, organism-based"}, "Mus musculus [9]": {"test_system": "Mus musculus", "assay": "Reduction in morphine dependence acquisition in CD1 mouse assessed as inhibition of naloxone-precipitated forepaw tremor frequency at 5 mg/kg, ip administered 15 mins prior to each morphine challenge relative to control", "format": "functional", "method_in_brief": "as §2"}, "[10]": {"assay": "Reduction in morphine dependence expression in CD1 mouse assessed as inhibition of naloxone-precipitated rearing frequency at 10 mg/kg, ip administered acutely 15 mins prior to naloxone challenge relative to control", "format": "functional, organism-based"}, "[11]": {"assay": "Reduction in morphine dependence expression in CD1 mouse assessed as inhibition of naloxone-precipitated forepaw tremor frequency at 10 mg/kg, ip administered acutely 15 mins prior to naloxone challenge relative to control", "format": "functional, organism-based"}, "[12]": {"assay": "Reduction in morphine dependence expression in CD1 mouse assessed as inhibition of naloxone-precipitated teeth chattering frequency at 10 mg/kg, ip administered acutely 15 mins prior to naloxone challenge relative to control", "format": "functional, organism-based"}, "[13]": {"target": "T1, Adrenergic receptor alpha-2", "assay": "Displacement of [3H]-RX 821002 from alpha2-AR in Sprague-Dawley rat brain membranes after 30 mins by liquid scintillation counting", "format": "cell membranes, Membrane", "method_in_brief": "as §1"}, "[14]": {"assay": "Reduction in morphine dependence expression in CD1 mouse assessed as inhibition of naloxone-precipitated forepaw tremor frequency at 5 mg/kg, ip administered acutely 15 mins prior to naloxone challenge relative to control", "format": "functional, organism-based"}, "[15]": {"assay": "Reduction in morphine dependence expression in CD1 mouse assessed as inhibition of naloxone-precipitated teeth chattering frequency at 5 mg/kg, ip administered acutely 15 mins prior to naloxone challenge relative to control", "format": "functional, organism-based"}, "Mus musculus [16]": {"test_system": "Mus musculus", "assay": "Reduction in morphine dependence acquisition in CD1 mouse assessed as inhibition of naloxone-precipitated teeth chattering frequency at 5 mg/kg, ip administered 15 mins prior to each morphine challenge relative to control", "format": "functional", "method_in_brief": "as §2"}, "Nischarin": {"target": "Nischarin (Rattus norvegicus, UniProt Q4G017)", "sequence (Q4G017 whole entry)": "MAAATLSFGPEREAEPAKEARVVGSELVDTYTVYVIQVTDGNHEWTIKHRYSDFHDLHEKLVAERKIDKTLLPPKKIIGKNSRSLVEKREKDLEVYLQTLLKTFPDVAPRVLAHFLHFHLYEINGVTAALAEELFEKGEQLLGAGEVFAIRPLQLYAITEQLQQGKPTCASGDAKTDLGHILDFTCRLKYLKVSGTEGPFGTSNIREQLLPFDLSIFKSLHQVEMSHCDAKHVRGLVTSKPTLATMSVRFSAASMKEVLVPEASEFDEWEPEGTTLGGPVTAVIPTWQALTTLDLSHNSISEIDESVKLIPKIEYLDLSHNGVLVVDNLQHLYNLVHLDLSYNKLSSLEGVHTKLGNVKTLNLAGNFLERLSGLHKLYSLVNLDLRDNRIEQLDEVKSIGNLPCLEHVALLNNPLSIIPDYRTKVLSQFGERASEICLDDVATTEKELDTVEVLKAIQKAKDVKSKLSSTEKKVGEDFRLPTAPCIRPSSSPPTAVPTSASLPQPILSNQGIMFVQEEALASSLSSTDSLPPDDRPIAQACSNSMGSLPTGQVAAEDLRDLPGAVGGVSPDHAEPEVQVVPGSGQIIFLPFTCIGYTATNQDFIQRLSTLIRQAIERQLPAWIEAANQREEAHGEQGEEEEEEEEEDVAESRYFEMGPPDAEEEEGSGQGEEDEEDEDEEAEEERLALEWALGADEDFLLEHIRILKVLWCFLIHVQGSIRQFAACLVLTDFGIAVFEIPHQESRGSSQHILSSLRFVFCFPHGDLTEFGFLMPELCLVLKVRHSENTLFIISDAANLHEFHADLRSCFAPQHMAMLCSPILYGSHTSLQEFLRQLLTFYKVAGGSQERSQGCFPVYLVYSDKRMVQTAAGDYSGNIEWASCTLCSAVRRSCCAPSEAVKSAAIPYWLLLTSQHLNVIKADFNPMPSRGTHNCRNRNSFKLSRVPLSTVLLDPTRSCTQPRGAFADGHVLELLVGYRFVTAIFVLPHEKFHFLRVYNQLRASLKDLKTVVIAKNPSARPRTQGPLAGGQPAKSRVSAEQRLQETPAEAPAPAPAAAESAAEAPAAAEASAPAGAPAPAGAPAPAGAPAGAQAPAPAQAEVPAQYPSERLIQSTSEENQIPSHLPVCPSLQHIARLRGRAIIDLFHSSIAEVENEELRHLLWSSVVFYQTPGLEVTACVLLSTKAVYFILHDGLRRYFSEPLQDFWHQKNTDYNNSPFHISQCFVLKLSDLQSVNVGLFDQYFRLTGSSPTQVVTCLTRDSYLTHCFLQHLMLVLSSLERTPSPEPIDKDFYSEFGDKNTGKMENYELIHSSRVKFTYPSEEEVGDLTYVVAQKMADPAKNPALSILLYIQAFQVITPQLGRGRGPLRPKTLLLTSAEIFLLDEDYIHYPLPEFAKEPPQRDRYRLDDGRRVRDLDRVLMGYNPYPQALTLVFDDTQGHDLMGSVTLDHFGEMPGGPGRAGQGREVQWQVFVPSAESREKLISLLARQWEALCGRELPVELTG", "assay": "Displacement of [125I]-p-iodoclonidine from I1 receptor imidazoline binding site in Sprague-Dawley rat kidney cell membranes after 30 mins by liquid scintillation counting", "method_in_brief": "as §1"}, "Mus musculus [17]": {"test_system": "Mus musculus", "assay": "Reduction in morphine dependence acquisition in CD1 mouse assessed as inhibition of naloxone-precipitated jumping at 10 mg/kg, ip administered 15 mins prior to each morphine challenge", "format": "functional, organism-based", "method_in_brief": "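Acquisition protocol in mice given repeated morphine. Test drug at 5 or 10 mg/kg i.p. was given 15 min before each morphine injection. Withdrawal was then precipitated with naloxone and jumping frequency counted. Data are mean ± SEM of 6–10 animals, compared with the morphine group.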"}, "Mus musculus [18]": {"test_system": "Mus musculus", "assay": "Reduction in morphine dependence acquisition in CD1 mouse assessed as inhibition of naloxone-precipitated forepaw tremor frequency at 10 mg/kg, ip administered 15 mins prior to each morphine challenge relative to control", "format": "functional", "method_in_brief": "as §2"}, "Homo sapiens": {"species": "Homo sapiens", "assay": "Selectivity ratio of agonist activity at I1 receptor imidazoline binding site (unknown origin) to agonist activity at alpha2-AR (unknown origin)"}},
  "note": "Calls of active or inactive are those of the source. The calls are words filed in the database; no cut-off is given here.",
  "data": [
    {"smiles": "C(=C\\c1ccccc1)/C1=NCCN1", "note": "[TRACIZOLINE]", "values": [
      {"measurement": "pKi", "setting": "[1]", "result": "< 6"},
      {"measurement": "pKi", "setting": "[2]", "result": 8.72}
    ]},
    {"smiles": "Cc1ccccc1/C=C/C1=NCCN1", "values": [
      {"measurement": "pKi", "setting": "[3]", "result": 9.11},
      {"measurement": "inhibition in vivo at 10 mg/kg", "setting": "Mus musculus [4]", "result": 46, "unit": "%"},
      {"measurement": "inhibition", "setting": "[5]", "result": 90, "unit": "%"},
      {"measurement": "inhibition in vivo at 10 mg/kg", "setting": "Mus musculus [6]", "result": 46, "unit": "%"},
      {"measurement": "inhibition in vivo at 5 mg/kg", "setting": "Mus musculus [7]", "result": 34, "unit": "%"},
      {"measurement": "inhibition", "setting": "[8]", "result": 50, "unit": "%"},
      {"measurement": "inhibition in vivo at 5 mg/kg", "setting": "Mus musculus [9]", "result": 34, "unit": "%"},
      {"measurement": "inhibition", "setting": "[10]", "result": 50, "unit": "%"},
      {"measurement": "inhibition", "setting": "[11]", "result": 50, "unit": "%"},
      {"measurement": "inhibition", "setting": "[12]", "result": 50, "unit": "%"},
      {"measurement": "pKi", "setting": "[13]", "result": "< 6"},
      {"measurement": "inhibition", "setting": "[14]", "result": 50, "unit": "%"},
      {"measurement": "inhibition", "setting": "[15]", "result": 50, "unit": "%"},
      {"measurement": "inhibition in vivo at 5 mg/kg", "setting": "Mus musculus [16]", "result": 34, "unit": "%"},
      {"measurement": "Ki", "setting": "Nischarin", "result": 17.8, "unit": "nM"},
      {"measurement": "inhibition", "setting": "Mus musculus [17]", "result": "Active"},
      {"measurement": "inhibition in vivo at 10 mg/kg", "setting": "Mus musculus [18]", "result": 46, "unit": "%"}
    ]},
    {"smiles": "Clc1cccc(Cl)c1NC1=NCCN1", "values": [
      {"measurement": "Selectivity ratio", "setting": "Homo sapiens", "result": 4}
    ]}
  ]
}
